# CSN deneddyl inh: blocks human CSN-mediated cullin deneddylation. Q92905. Purified CSN, SCF-Nedd8-OG deneddylation, fluorescence polarization. inhibition, % at 12.5 µM. actives 0.38% (n = 360,000). AID 651999;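 active = pattern-corrected inhibition above about 35%, with an unprinted fluorescence ratio check between 0.5 and 1.5, limit read from the data, passing the limit was not always enough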;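 note: 0% = enzyme with substrate and 100% = substrate without enzyme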
#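 Detection – fluorescence polarization · System – HEK293T-derived human Csn5 enzyme · Controls – substrate-only high control, full reaction low control · Timing – 90 min, room temperature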
# SKN-1 block: blocks SKN-1 activity in C. elegans; inhibition, % at 21.8 µM; actives 0.49% (n = 360,000); AID 624304; C. elegans VP596 Pgst-4::GFP/RFP ratio, acrylamide-induced, 24 h;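 active = interference check ratio from 0.5 to 1.5 plus GFP to RFP signal ratio inhibition reaching or exceeding a fixed threshold, cut at about 30% in these data, passing the limit was not always enough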
# DNMT1 inh: blocks human DNA methyltransferase DNMT1. actives 0.83% (n = 360,000). inhibition (reported as % activation of signal), % at 10 µM. DNMT1 molecular beacon, Hinp1I cleavage, fluorescence; in the data active = inhibition above about 50%
# Rpn11 inh: blocks the human proteasome subunit Rpn11. human 26S proteasome, Ub4-pepOG fluorescence polarization; 20S core pre-blocked with epoxomicin. inhibition, % at 20 µM. actives 0.59% (n = 360,000);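 active = inhibition at 20 µM, scaled to each plate's controls, above about 33%, limit read from the data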
# Target sequence (O00487 whole entry, looked up): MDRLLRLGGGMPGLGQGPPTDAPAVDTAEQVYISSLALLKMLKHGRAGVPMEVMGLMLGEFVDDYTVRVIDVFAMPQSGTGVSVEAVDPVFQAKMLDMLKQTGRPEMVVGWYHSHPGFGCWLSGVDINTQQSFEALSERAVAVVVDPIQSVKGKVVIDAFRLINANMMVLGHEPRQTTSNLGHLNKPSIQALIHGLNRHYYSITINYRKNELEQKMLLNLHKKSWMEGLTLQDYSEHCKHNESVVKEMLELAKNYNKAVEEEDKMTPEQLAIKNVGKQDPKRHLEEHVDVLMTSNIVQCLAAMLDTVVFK
# SUMO1-SIM PPI: modulators of human SUMO1-mediated protein-protein interactions; P63165; SUMO1 binding to a labelled peptide, TR-FRET, 1 h; inhibition, % at 20 µM; actives 0.33% (n = 360,000); AID 602429; in the data active = inhibition above about 37%
# Target sequence (P63165 whole entry, looked up): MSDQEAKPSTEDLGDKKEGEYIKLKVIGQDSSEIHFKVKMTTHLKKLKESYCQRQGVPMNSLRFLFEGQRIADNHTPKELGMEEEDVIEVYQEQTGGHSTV
# MT1-MMP act inh: MT1-MMP (human) activation inhibition; P50281; HT1080 RFP-PRO-GFP cells, GFP/RFP ratio fluorescence, overnight; percent of plate control window, DMSO zero; GFP/RFP ratio change, % at 20 µM; actives 0.061% (n = 360,000); AID 651647;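 active = GFP/RFP ratio change of at least 30% with cell ATP level not reduced by more than half and red fluorescence within 50% of control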
#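 Compound: 20 µM single dose, 1% DMSO / System: HT1080 RFP-PRO-GFP cells / Controls: DMSO and RFP-L50D-GFP cell wells / Read-out basis: GFP/RFP fluorescence ratio / Schedule: overnight compound exposure at 37 °C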
# Starred values were filed as active, the others as inactive; i = inactive; . = no result given; + = active, no number. An excerpt weighted towards active compounds, which were near 2.3% of everything screened.
SMILES,CSN deneddyl inh,SKN-1 block,DNMT1 inh,Rpn11 inh,SUMO1-SIM PPI,MT1-MMP act inh
COc1ccc(CN2C(=O)CSCC2(C)C(=O)NCc2ccccc2)cc1 (stereo unspecified),10,1,.,.,0,5
CCc1ccc(S(=O)(=O)/N=C2\C=C(Nc3cccc(C(=O)O)c3)C(=O)c3ccccc32)cc1,19,18,64*,6,36,15
CCN(CC)C(=O)c1cccc(-c2csc(C(O)c3ccc(F)c(F)c3)n2)c1 (stereo unspecified),-2,11,1,1,-11,-9
O=C(O)C1CCCCC1C(=O)NCCc1c[nH]c2ccccc12 (stereo unspecified),2,37*,0,2,-1,-3
COc1ccc(NS(=O)(=O)c2ccc(C(=O)NCC3(N4CCOCC4)CCCCC3)cc2)cc1,0,2,-4,3,40*,2
COc1cc([N+](=O)[O-])ccc1-c1ccc(/C=N/NC(N)=O)o1,43*,1,3,.,-20,-45
CC1CC2(CC(CN(C3CCCCC3)C3CCCCC3)OC2=O)C(=O)O1 (stereo unspecified),-4,3,-2,0,-2,4
COc1ccc2c(c1)CCC1C2=NN(/C(C)=C\C(C)=O)C1c1ccc(F)cc1 (stereo unspecified),30,11,-11,51*,-1,-16
Cn1c(SCC(=O)NCC2CCCO2)ncc(C(=O)Nc2ccc(F)cc2)c1=O (stereo unspecified),2,-10,0,29,-66,-3
C=CCn1c(N)c(C(=O)Nc2ccc(C)c(C)c2)c2nc3ccccc3nc21,-7,40*,-9,2,5,-5
Cc1cc2ccccc2n1CCNC(=O)c1ccccc1,2,48*,-7,-3,-9,61
CCCCN1CC(COCc2ccccc2)Oc2cccc(OCc3ccc(OC)cc3)c2S1(=O)=O (stereo unspecified),-1,1,5,-2,2,0
O=c1cc(-c2ccc(O)c(O)c2)oc2cc(O[C@@H]3O[C@H](CO)[C@@H](O)[C@H](O)[C@H]3O)cc(O)c12,5,-7,52*,-2,-16,-60
N/C(=N\OC(=O)c1cccs1)c1ccc(Cl)cc1,0,52*,-2,2,1,2
CN1CCc2c(sc3c2C(=O)NC(c2cccs2)N3)C1 (stereo unspecified),4,17,-8,6,-3,-74
OCCNc1ncnc2c1ncn2[C@H]1CN(C2CCCC2)C[C@@H](CO)O1,1,10,7,2,-2,0
CCc1nc2ccc(C(=O)Nc3cccc(NS(C)(=O)=O)c3)cn2c1N(CCC(C)C)CCN(C)C,-1,-3,-2,7,-4,-5
COc1ccc(/C=N/NC(=O)c2ccc(COc3ccccc3Cl)o2)cc1,-5,38*,5,1,1,1
COc1ccc(NC(=O)c2cc(-c3sc(NC(=O)c4ccccc4)nc3C)n(CCO)n2)cc1,2,4,.,.,2,-1
O=C(Nc1ccc(-c2noc(CCc3ccccc3)n2)cc1)c1ccco1,-2,44*,-22,13,4,-2
CCOC(=O)[C@]12CCCC=C1N(CCC1=CCCCC1)C(=O)[C@H](CC(=O)N1CCN(C(=O)C3CC3)CC1)C2,-2,6,.,.,0,5
C[C@@H]1CCCCO[C@H](CN(C)C(=O)Nc2ccc3c(c2)OCO3)[C@H](C)CN([C@@H](C)CO)C(=O)c2cc(NS(=O)(=O)c3ccc(Cl)cc3)ccc2O1,6,10,-17,8,2,4
Cc1cc(C)c2nc(C(F)(F)F)nc(N3CCN(C(=O)c4ccco4)CC3)c2c1,-2,36*,-3,9,-3,-10
CSCCC(C(=O)Nc1c(C)cccc1C)n1c(-c2ccc(C(F)(F)F)cc2)nc2ccccc21 (stereo unspecified),1,1,.,.,18,5
Cc1ccsc1C=Nc1ccc(O)cc1,29,28*,89*,-1,68*,9
CC1(C(=O)NCc2cccs2)CCN1CCc1ccccc1 (stereo unspecified),3,-7,2,-5,-1,2
O=C(O)c1ccc2ccc3ccccc3c2c1,-8,41*,-5,-2,4,-1
Cc1ccsc1/C=N/NC(=O)CO,2,5,0,2,-6,2
O=C(Nc1ccn(Cc2ccc(Cl)cc2)n1)c1ccc2c(c1)OCO2,-2,6,-8,-1,40*,0
